Fh CTSL1 inh = Fasciola hepatica cathepsin L1 inhibitors, primary screen, counter-screen for PFM18AAP inhibitor project, biochemical, QFRET, fluorogenic peptide substrate; inhibition, % at 5.96 µM; recombinant F. hepatica cathepsin L1, Z-Leu-Arg-MCA fluorescence; 0.49% of 300,000 active;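 active means inhibition above the mean of all tested compounds plus 3 SD, set per screening campaign, cut at about 17% in these data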;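 further: 0% = plate median of test compound wells and 100% = 1 µM Z-Phe-Ala-diazomethylketone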
NRP1-CendR mod = modulators of CendR peptide binding to NRP-1, primary screen, biochemical, fluorescence polarization, uHTS; Neuropilin-1 (Homo sapiens), O14786; FAM-RPARPAR peptide binding to NRP-1; inhibition, % at 25 µM; 0.85% of 360,000 active; AID 602438, 2012;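 active means inhibition or corrected inhibition above about 18%, plus a signal ratio from 0.5 to 1.5, limit read from the data, passing the limit was not always enough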
UCH37 inh = inhibitors of human UCH37 deubiquitinase, primary screen, biochemical, Ub-AMC cleavage, fluorescence; Ubiquitin carboxyl-terminal hydrolase isozyme L5 (Homo sapiens), Q9Y5K5; purified proteasome/UCH37; inhibition, % (concentration not given with the values); 0.33% of 330,000 active; AID 588478, 2011;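 active means mean inhibition over replicate wells above about 20%, limit read from the data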;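 further: 0% = compound-free wells with enzyme and 100% = wells lacking proteasome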
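Reagent: Ub-AMC substrate; assay system: Proteasome-associated human UCH37 deubiquitinase; controls: no-proteasome and no-compound wells; read-out: % inhibition of Ub-AMC cleavage fluorescence; timing: 30 min preincubation with enzyme, 25 min cleavage at room temperature; signal: AMC fluorescence from Ub-AMC cleavage, excitation 355 nm, emission 460 nm; buffer or medium: Tris-HCl pH 7.4 plus ovalbumin, ATP-MgCl2, DTT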
DAGLB inhibitor = DAGLB lipase inhibitors, primary screen, biochemical, fluorescence, HTS; inhibition, % at 5.17 µM; AID 504411, 2011; 0.059% of 340,000 active; Diacylglycerol lipase-beta (Homo sapiens), Q8NCG7; HEK293T DAGLB membrane lysate, EnzChek fluorogenic substrate; in the data active means inhibition above about 34%;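 further: 0% = enzyme with vehicle and 100% = wells lacking enzyme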
Target sequence (Q8NCG7 whole entry, looked up): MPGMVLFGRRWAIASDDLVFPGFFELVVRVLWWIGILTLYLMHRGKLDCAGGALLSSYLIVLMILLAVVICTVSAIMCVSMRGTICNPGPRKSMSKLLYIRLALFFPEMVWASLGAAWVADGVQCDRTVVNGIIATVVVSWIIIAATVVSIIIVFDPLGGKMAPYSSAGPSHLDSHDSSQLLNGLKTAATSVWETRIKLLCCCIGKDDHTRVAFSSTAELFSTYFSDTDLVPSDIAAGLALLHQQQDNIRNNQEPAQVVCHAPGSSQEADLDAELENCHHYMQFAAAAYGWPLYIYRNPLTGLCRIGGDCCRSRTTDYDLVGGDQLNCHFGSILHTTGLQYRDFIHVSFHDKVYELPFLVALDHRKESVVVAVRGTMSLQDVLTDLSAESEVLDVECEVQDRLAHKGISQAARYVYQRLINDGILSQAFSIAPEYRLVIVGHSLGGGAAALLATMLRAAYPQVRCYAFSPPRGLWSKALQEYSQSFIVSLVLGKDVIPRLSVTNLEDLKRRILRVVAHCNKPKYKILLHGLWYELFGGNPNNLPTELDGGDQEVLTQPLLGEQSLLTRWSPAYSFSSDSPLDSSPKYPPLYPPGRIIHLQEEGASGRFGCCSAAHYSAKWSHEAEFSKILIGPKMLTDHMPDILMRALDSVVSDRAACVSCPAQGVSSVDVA
MT1-MMP act inh = blockers of MT1-MMP proenzyme processing, primary screen, HT1080 RFP-PRO-GFP cells, GFP/RFP fluorescence; GFP/RFP ratio change, % at 20 µM; Matrix metalloproteinase-14 (Homo sapiens), P50281; AID 651647, 2012; 0.061% of 360,000 active; GFP/RFP ratio fluorescence, overnight; percent of plate control window, DMSO zero;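 active means GFP/RFP ratio change of at least 30% with cell ATP level not reduced by more than half and red fluorescence within 50% of control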
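Assay system: HT1080 RFP-PRO-GFP cells. Benchmarks: DMSO vehicle wells and RFP-L50D-GFP reporter cell wells. Times: overnight cell settling, then overnight compound exposure, 37 °C, 5% CO2. Compound: 20 µM single dose, 1% DMSO. Read-out basis: GFP/RFP fluorescence ratio.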
Numbers without * were called inactive; . = no result given. The list is not random: actives were taken first. Their share in the collection is about 1.5%.

SMILES	Fh CTSL1 inh	NRP1-CendR mod	UCH37 inh	DAGLB inhibitor	MT1-MMP act inh
Cc1cc(NC(=O)CN(C)CC(=O)Nc2ccc(Cl)cc2)no1	.	19*	.	0	3
COc1ccc(N2CCCC2)c(NC(=O)c2ccc(Br)o2)c1	0	61*	3	-2	-9
O=C(c1ccccc1)C1C(=O)c2ccccc2C1=O	-1	9	31*	-2	-195
COc1ccc(C2/C(=C(/O)c3ccc4c(c3)CC(C)O4)C(=O)C(=O)N2CCCN2CCOCC2)cc1 (stereo not drawn)	-2	-17	21*	1	-5
Cc1ccccc1S(=O)(=O)Cc1ccc(C(=O)NCc2cccnc2)o1	-1	49*	0	-1	2
CC(C)(C)OC(=O)N1CCN(C(=O)c2[nH]cnc2C(=O)NCC(=O)OCc2ccccc2)CC1	-3	12	1	-1	2
Oc1oc(-c2ccc(Br)cc2)nc1/C=N/c1ccccn1	23*	0	.	1	-1
COC(=O)[C@]1(C)CCC[C@@]2(C)C3CC[C@@]4(C)C[C@]3(CCC21)CC(=O)N4C (stereo partly drawn)	.	13	1	-1	0
Cc1sc2ncn(CC(=O)N3CCN(c4ccccn4)CC3)c(=O)c2c1S(=O)(=O)N1CCCCC1	-1	31*	-2	-2	-1
CC(/C=C/c1ccccc1)=NNC(=O)CNC(=O)c1ccccc1Cl	.	.	2	.	.
CC1=NN(S(=O)(=O)c2ccc(Cl)cc2Cl)C(=O)c2ccccc2O1	56*	-3	2	-2	-2
Cc1cccc(-c2nsc(SCC(=O)c3ccc(Cl)cc3)n2)c1	-1	45*	1	-22	.
Cc1ccc(Nc2nc(N)nc(CSC(=S)N3CCOCC3)n2)cc1	1	-4	5	1	-3
COc1cc(C(=O)NN=c2sc3ccccc3n2C)cc(OC)c1OC	.	.	2	.	.
COc1ccc(C=NNC(=O)c2ccoc2C)cc1COc1c(C)cccc1C	.	.	6	.	.
Cn1ncc(C#N)c1N=CN1CCOCC1	.	.	1	.	.
CCCCN(c1ccccc1)S(=O)(=O)c1ccc2c(c1)CCN2C(=O)CCC(=O)O	2	25*	4	0	-2
COc1ccc(-c2csc(C(NC(C)=O)c3ccc(F)c(F)c3)n2)cn1 (stereo not drawn)	.	-3	.	.	2
O=C(NN=Cc1cc([N+](=O)[O-])c(N2CCOCC2)cc1N1CCOCC1)c1cccnc1	.	.	23*	.	.
CCNC(=O)C1(C)CCN(Cc2ccc(C(F)(F)F)cc2)C1 (stereo not drawn)	.	10	.	.	-2
CCOC(=O)N1CCN(C(=O)COc2ccc(S(=O)(=O)NC3CCCCC3)cc2C)CC1	0	6	4	-4	0
O=C(CCS(=O)(=O)c1ccccc1)N1CCCc2ccccc21	2	14	0	-6	3
CCOc1ccc(C2CC(c3ccc(OC)cc3)n3ncnc3N2)cc1 (stereo not drawn)	18*	-11	-1	2	3
Cn1nc(C(=O)NCC(c2cccs2)N2CCOCC2)c2ccccc2c1=O (stereo not drawn)	.	27*	1	-2	2
Cc1cccnc1NC(=O)CN1C(=O)NC(C)(c2ccc3ccccc3c2)C1=O (stereo not drawn)	-8	28*	5	3	-5
SMILES	Fh CTSL1 inh	NRP1-CendR mod	UCH37 inh	DAGLB inhibitor	MT1-MMP act inh
Fc1ccc(CON=CC2=C(Cl)c3ccccc3CC2)cc1	.	.	6	.	.
CCOC(=O)c1c(CN(C)C)n(C)c2c(O)c(N=NC(N)=O)c3ccc(Br)cc3c12	20*	13	52*	3	-2
COc1ccc(-n2sc3c(c2=S)-c2cc(OC)ccc2NC3(C)C)cc1	3	7	4	4	2
O=C(Cc1ccc(O)cc1)NCCNC(=S)NCc1ccccc1	25*	8	3	-3	1
CCCc1nnc(SCc2ccc(C(=O)OC)o2)n1N	-2	-8	3	0	-1
Cc1cccc(NS(=O)(=O)c2cccs2)c1	-6	36*	2	0	0
Cc1cc(C)c2sc(N(CCN(C)C)C(=O)c3cc(Cl)sc3Cl)nc2c1	17*	-11	5	-2	8
Cc1ncc([N+](=O)[O-])n1CC(=O)NN=Cc1ccccc1F	.	.	4	.	.
COc1cccc(C(=O)NC(=S)Nc2ccccc2N2CCCC2)c1	23*	6	19	-8	8
CC(O)C(O)C(O)C(O)C=NNC(=O)c1ccccc1 (stereo not drawn)	.	.	2	.	.
CCOC(=O)CN(C#N)c1nc(N(C)C)nc(N(C)C)n1	54*	-1	.	-2	2
CCc1ccccc1NC(=S)N=C(N)Nc1nc(C)c2cc(C)ccc2n1	.	.	1	.	.
O=C(O)CC1SC(=NN=C2CCCCCC2)N(c2ccccc2)C1=O (stereo not drawn)	.	.	2	.	.
CN1CCC(=O)N([C@H](CSc2ccc(Br)cc2)Cc2ccccc2)CC1	0	4	5	0	1
CC(C)(C)NC(=O)NC(=O)COC(=O)COc1ccc2c(c1)CCC2	-7	-6	20*	-3	0
CC(=NNC(=O)c1cc(-c2ccc(C)s2)[nH]n1)c1ccco1	.	.	4	.	.
COC(=O)C1=C(C(=O)OC)[C@@H]2N(C)c3ccc(OC)cc3[C@@]23C[C@@H](C(=O)OC)N(C(=O)c2cccs2)C3=N1	-2	-12	42*	-2	-5
CC(=O)N1CC=CC1(CC(C)C)C(=O)NCc1cc(F)cc(C(F)(F)F)c1 (stereo not drawn)	55*	18	3	2	7
Cc1cccc(C)c1C(O)c1ncc(-c2ccccc2F)[nH]1 (stereo not drawn)	.	4	.	.	-1
O=C(c1coc2ccc(O)cc12)C1CC1	1	19*	3	-2	4
CN(/C=C/C(=C\C=[N+](C)c1ccccc1)OCCCS(=O)(=O)[O-])c1ccccc1	2	-175	20*	-1	-2
Cc1ccc(/C=N/Nc2nc3ccccc3[nH]2)s1	4	29*	.	4	15
Nc1nnnn1N=Cc1ccccc1OCc1ccc(Cl)cc1	.	.	-6	.	.
O=C(CSCc1ccccc1)Nc1ccc(S(=O)(=O)N2CCOCC2)cc1	-2	27*	-3	-4	0
Cc1ccc(C(=O)NN2C(=O)/C(=C/c3cn(C)c4ccccc34)SC2=S)cc1	0	-36	11	-6	-113
O=C(NN=Cc1ccc(Sc2ccccn2)o1)c1cccc(Br)c1	.	.	-1	.	.
Nc1nonc1-n1nnc(C(=O)NN=CC2CCCCC2)c1-c1ccccc1	.	.	1	.	.
CCOC(=O)c1c(/N=C/c2cc(C)ccc2O)sc2c1CCN(C)C2	1	-18	.	-1	2
COc1ccc(C=NNS(=O)(=O)c2ccc(Cl)cc2)cc1COc1ccccc1[N+](=O)[O-]	.	.	3	.	.
Cc1ccc(C(=O)Nc2nnc([C@H]3C[C@H](O)[C@@H](CO)O3)s2)cc1	.	30*	.	.	0
